In publication PMC9729583 (Antiviral Research, 2022):
Read-outs that look alike come from different tables or passages of the source.

Tests used:
[1] = tested on: mNG-SARS-CoV-2; assay: microbe, parasite or virus in culture; format: cell-based; conditions: for % Inhibition: 50 µM; for inhibition at 50 µM: Severe acute respiratory syndrome coronavirus 2, Calu-3
[2] = tested on: mNG-SARS-CoV-2; assay: microbe, parasite or virus in culture; format: cell-based
[3] = tested on: Calu-3 cells; assay: PrestoBlue cytotoxicity assay; format: cell-based, human; conditions: Calu-3, 48 h incubation
Outline: (§1)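 Calu-3 cells were grown per ATCC recommendations and seeded in 96-well plates. After 24 h, medium was replaced with serially diluted test compound for 48 h. Cells were then incubated 2 h with 5% PrestoBlue and fluorescence read at ex 555/em 585 nm. Viability was expressed as % of vehicle-treated cells. At least three independent experiments were run.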

[4] = tested on: SARS-CoV-2 Omicron BA.1; assay: dose-response against SARS-CoV-2 Omicron BA.1 in Calu-3 cells; format: cell-based
[5] = tested on: wild-type SARS-CoV-2; conditions: cited from earlier work
[6] = tested on: wild-type SARS-CoV-2; conditions: Huh-7.5 cells ref Dittmar et al., 2021; cited from earlier work
[7] = tested on: mNG-SARS-CoV-2; assay: microbe, parasite or virus in culture; format: cell-based; remark: listed apart in the source
[8] = PrestoBlue cytotoxicity assay; format: cell-based, human; conditions: human, Calu-3 cells
Outline: as §1

[9] = target: 3CLpro (Severe acute respiratory syndrome coronavirus 2, UniProt P0DTD1); assay: 3CLpro enzymatic assay; format: biochemical, SARS-CoV-2; conditions: data not shown
[10] = Severe acute respiratory syndrome coronavirus 2, Calu-3, read-out: BA.1 (EC50) Nuc, Calu-3, nucleocapsid staining
[11] = Severe acute respiratory syndrome coronavirus 2, Calu-3, read-out: BA.1 (EC50) dsRNA, Calu-3, dsRNA staining
[12] = Severe acute respiratory syndrome coronavirus 2, Calu-3

Row | Compound | % Inhibition [1] | EC50 [2] | CC50 [3] | also measured
1 | 2-butylchrysin | 95% | 18 µM | > 100 µM | 
2 | CC(C)=CCc1cc([C@@H]2CC(=O)c3c(O)cc(O)c(CC=C(C)C)c3O2)cc(CC=C(C)C)c1O [5-hydroxysophoranone] | 100% | 20.2 µM | > 100 µM | 
3 | COc1cc([C@H]2OC[C@]3(O)[C@@H](c4ccc(O)c(OC)c4)OC[C@H]23)ccc1O [8-hydroxypinoresinol] | 82% | 24.4 µM | > 100 µM | 
4 | N[C@H](CNc1nc(-c2ccncc2)nc2sc3c(c12)CCCC3)Cc1ccccc1 [CRT0066854] |  |  |  | EC50 ([4]; read-out: BA.1 (EC50) Nuc, Calu-3, nucleocapsid staining): 0.3 µM; EC50 ([4]; read-out: BA.1 (EC50) dsRNA, Calu-3, dsRNA staining): 0.1 µM
5 | CC(C)C[C@H](NC(=O)OCc1ccccc1)C(=O)N[C@@H](CC1CCNC1=O)C(O)S(=O)(=O)O (stereo partly drawn) [GC376] |  | 0.475 µM |  | EC50 ([5]; Vero E6 cells ref Dampalla et al., 2021): 0.23 µM; EC50 ([5]; Vero E6 cells ref Fu et al., 2020): 0.7 µM
6 | Cn1c2ccccc2c2c3c(c4c5ccccc5n(CCC#N)c4c21)CNC3=O [Gö6976] |  |  |  | effect on SARS-CoV-2 BA.1 infection [4]: dramatic increase in susceptibility of cells to SARS-CoV-2 BA.1
7 | COc1ccc2c(c1)c(C1=C(c3c[nH]c4ccccc34)C(=O)NC1=O)cn2CCCN(C)C [Gö6983] |  |  |  | effect on SARS-CoV-2 BA.1 infection [4]: dramatic increase in susceptibility of cells to SARS-CoV-2 BA.1
8 | C/C=C(/C)C(=O)O[C@H]1C(C)=C[C@]23C(=O)[C@@H](C=C(CO)[C@@H](O)[C@]12O)[C@H]1[C@@H](C[C@H]3C)C1(C)C [PEP 005] |  |  |  | EC50 [4, 10]: 0.7 µM; EC50 [4, 11]: 1.5 µM
9 | CCC(CC)COC(=O)[C@H](C)N[P@](=O)(OC[C@H]1O[C@@](C#N)(c2ccc3c(N)ncnn23)[C@H](O)[C@@H]1O)Oc1ccccc1 [RDV, remdesivir] |  |  |  | EC50 [6]: 0.002 µM; EC50 ([7]; Severe acute respiratory syndrome coronavirus 2, Huh-7.5.1, read-out: EC50 (mNG)): 0.0036 µM; EC50 ([7]; Severe acute respiratory syndrome coronavirus 2, Huh-7.5.1, read-out: EC50 (nucleocapsid staining)): 0.0076 µM
10 | CC1(C)C=Cc2c(cc3occ(-c4ccc(O)cc4)c(=O)c3c2O)O1 [alpinumisoflavone] |  |  |  | inhibition at 50 µM [1]: 100%; CC50 at 48 h [8]: > 100 µM
11 | C[C@@H]1CC[C@@]2(OC1)O[C@H]1C[C@H]3[C@@H]4CC[C@@H]5CC(=O)CC[C@]5(C)[C@H]4CC(=O)[C@]3(C)[C@@]1(O)[C@@H]2C [asparacemosone B] | 83% | 4.04 µM | > 100 µM | 
12 | CCC/C=C/C=C/C(=O)O[C@H]1/C(=C/C(=O)OC)C[C@H]2C[C@H]([C@@H](C)O)OC(=O)C[C@H](O)C[C@@H]3C[C@H](OC(C)=O)C(C)(C)[C@](O)(C[C@@H]4C/C(=C/C(=O)OC)C[C@H](/C=C/C(C)(C)[C@]1(O)O2)O4)O3 [bryostatin, bryostatin-1] |  |  |  | EC50 [4, 10]: 0.222 µM; EC50 [4, 11]: 0.523 µM
13 | CC(=O)O[C@H]1CC[C@]2(C)[C@H]3CC[C@]4(C)Oc5cc(C)oc(=O)c5C[C@H]4[C@]3(C)CC[C@H]2C1(C)C [chevalone B] | 95% | 4.47 µM | > 100 µM | 
14 | CC(=O)O[C@H]1CC[C@]2(C)[C@H]3CC[C@]4(C)Oc5oc(C)cc(=O)c5C[C@H]4[C@]3(C)CC[C@H]2C1(C)C [chevalone C] | 100% | 4.14 µM | 93 µM | 
15 | O=c1cc(-c2ccccc2)oc2cc(O)cc(O)c12 [chrysin] |  |  |  | inhibition at 50 µM [1]: 99%; EC50 [2, 12]: 18.8 µM; CC50 at 48 h [8]: > 100 µM
16 | CC(C)=CCC[C@](C)(O)[C@H]1CC[C@]2(C)[C@@H]1CC[C@@H]1[C@@]3(C)CCC(=O)C(C)(C)[C@@H]3CC[C@]12C [dipterocarpol] |  | 3.05 µM |  | inhibition at 50 µM [1]: 99%; CC50 at 48 h [8]: > 100 µM

Row | Compound | % Inhibition [1] | EC50 [2] | CC50 [3] | also measured
17 | CC(C)=CCc1cc(-c2coc3c(CC=C(C)C)c(O)ccc3c2=O)ccc1O [erysubin F] |  |  |  | inhibition at 50 µM [1]: 100%; EC50 [2, 12]: 45.6 µM; CC50 at 48 h [8]: > 100 µM
18 | C=CC(C)(C)c1[nH]c2ccccc2c1-c1c(O)c(OC)c2c(c1OC)O[C@H]1Nc3ccccc3[C@@]21O [giluterrin] |  | 5.44 µM | 72 µM | 
19 | CC1(O)O[C@@H](n2c3ccccc3c3c4c(c5c6ccccc6[nH]c5c32)CNC4=O)C[C@@H](N)[C@H]1O (stereo partly drawn) [holyrine B] |  |  |  | activity against 3CLpro [9]: neither holyrine A nor B presented activity against 3CLpro
20 | C=C1C[C@@]23CC[C@H]4[C@@](C)(CCC[C@@]4(C)C(=O)O)[C@@H]2CC[C@@H]1C3 [kaur-16-en-18-oic acid] | 100% | 15.1 µM | > 100 µM | 
21 | CC(C)=CCC/C(C)=C/Cc1c(O)cc2oc3c(O)cccc3c(=O)c2c1O [mangostinone] |  | 27.9 µM |  | inhibition at 50 µM [1]: 92%; CC50 at 48 h [8]: > 100 µM
22 | Cc1cc(O)c(C=O)c2c1C(=O)Oc1c(cc3c(c1C)C(=O)CC(C)(C)O3)O2 [mollicellin B] |  | 6.79 µM |  | inhibition at 50 µM [1]: 100%; CC50 at 48 h [8]: > 100 µM
23 | COc1c2ccoc2c(OCC=C(C)C)c2oc(=O)ccc12 [phellopterin] |  | 6.35 µM |  | inhibition at 50 µM [1]: 96%; CC50 at 48 h [8]: 93 µM
24 | CC(=O)O[C@@]12C[C@@H](C)[C@@]3(O)[C@@H](C=C(CO)C[C@]4(O)C(=O)C(C)=C[C@@H]34)[C@@H]1C2(C)C [prostratin] |  |  |  | EC50 [4, 10]: 11.6 µM; EC50 [4, 11]: 5 µM
25 | C=C1C[C@H]2[C@@](C)(C(=O)C(O)=C3C(C)(C)C(=O)CC[C@@]32C)[C@@H]2C(=O)O[C@@](C)(C(=O)OC)C(=O)[C@@]12C [terretonin A] |  | 7.31 µM |  | inhibition at 50 µM [1]: 82%; CC50 at 48 h [8]: > 100 µM
26 | COc1cc(-c2cc3c(c(=O)o2)C[C@]2(O)[C@@]4(C)C(=O)C=CC(C)(C)[C@]4(O)CC[C@@]2(C)O3)cc(OC)c1OC [territrem B] |  | 6.64 µM |  | inhibition at 50 µM [1]: 100%; CC50 at 48 h [8]: > 100 µM
27 | acetyl hyrtiosal | 97% | 1.97 µM | > 100 µM | 
28 | artahongkongene B | 81% | 22 µM | > 100 µM | 
29 | asparacemosone A | 95% | 20.7 µM | > 100 µM | 
30 | crotonolide F | 97% | 8.21 µM | > 100 µM | 
31 | knecorticosanone G | 100% | 3.5 µM | > 100 µM | 
32 | piperbonin A | 100% | 3.61 µM | > 100 µM | 
